Measured values taken from ChEMBL document CHEMBL3804799, “Synthesis and Biological Evaluation of Novel σ1 Receptor Ligands for Treating Neuropathic Pain: 6-Hydroxypyridazinones” (J Med Chem, 2016).

Assays:
[1] = target: Sigma non-opioid intracellular receptor 1 (Cavia porcellus, UniProt Q60492); test: Displacement of [3H]-(+)-pentazocine from Sigma1 receptor in Dunkin Hartley guinea pig brain membrane after 180 mins by liquid scintillation counting analysis
Method in brief: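 Guinea pig brain (minus cerebellum) P2 membranes in Tris-HCl. Incubated with [³H]-(+)-pentazocine (4.0 nM solution added) in pH 8.0 buffer, 25 °C for 180 min; nonspecific binding with haloperidol. Filtered through PEI-presoaked GF/B filters; scintillation counting. Compounds in 5% DMSO, six concentrations (10⁻⁵–10⁻¹⁰ M). […] At least three experiments.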

[2] = Displacement of [3H]-DTG from Sigma2 receptor in Dunkin Hartley guinea pig brain membrane after 120 mins by liquid scintillation counting analysis in presence of sigma1 blocker (+)-SKF-10047; set-up: species or system Cavia porcellus
Method in brief: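 Guinea pig brain P2 membranes incubated with 3 nM [³H]-DTG plus 400 nM (+)-SKF-10047 to block σ1 sites, Tris-HCl pH 8.0, 25 °C for 120 min; nonspecific binding with DTG. Filtration on PEI-presoaked GF/B filters, scintillation counting. […] At least three experiments.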

Cavia porcellus = species on record: Cavia porcellus; test: Selectivity ratio of Ki for Sigma2 receptor in Dunkin Hartley guinea pig brain membrane to Ki for Sigma1 receptor in Dunkin Hartley guinea pig brain membrane
Method in brief: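 Guinea pig brain P2 membranes, minus cerebellum. σ1: [3H]-(+)-pentazocine, haloperidol for nonspecific binding, 25 °C for 180 min. σ2: 3 nM [3H]-DTG with 400 nM (+)-SKF-10047 masking σ1, DTG for nonspecific binding, 25 °C for 120 min. Six concentrations, 10⁻⁵ to 10⁻¹⁰. Filter-bound radioactivity counted. Hill-fit IC50 converted by Cheng–Prusoff, at least three experiments each; ratio σ2 Ki/σ1 Ki.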

[3] = Acute toxicity in po dosed Kun Ming mouse assessed as mortality after 24 hrs; format: organism-based; conditions: in vivo
Method in brief: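 Mice, 10 per group, given a single oral dose (10 mL/kg) of 0.5% methylcellulose vehicle or test compound at 200, 500, 1000, 1500 or 2000 mg/kg. Survivors were counted 24 h after dosing and percent mortality per group was calculated. LD50 was derived by statistical analysis.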

[4] = target: Voltage-gated inwardly rectifying potassium channel KCNH2 (Homo sapiens, UniProt Q12809); test: Inhibition of human ERG expressed in HEK293 cells assessed as tail current at -50 mV holding potential by whole-cell patch clamp method
Sequence of Voltage-gated inwardly rectifying potassium channel KCNH2 (Q12809 whole entry): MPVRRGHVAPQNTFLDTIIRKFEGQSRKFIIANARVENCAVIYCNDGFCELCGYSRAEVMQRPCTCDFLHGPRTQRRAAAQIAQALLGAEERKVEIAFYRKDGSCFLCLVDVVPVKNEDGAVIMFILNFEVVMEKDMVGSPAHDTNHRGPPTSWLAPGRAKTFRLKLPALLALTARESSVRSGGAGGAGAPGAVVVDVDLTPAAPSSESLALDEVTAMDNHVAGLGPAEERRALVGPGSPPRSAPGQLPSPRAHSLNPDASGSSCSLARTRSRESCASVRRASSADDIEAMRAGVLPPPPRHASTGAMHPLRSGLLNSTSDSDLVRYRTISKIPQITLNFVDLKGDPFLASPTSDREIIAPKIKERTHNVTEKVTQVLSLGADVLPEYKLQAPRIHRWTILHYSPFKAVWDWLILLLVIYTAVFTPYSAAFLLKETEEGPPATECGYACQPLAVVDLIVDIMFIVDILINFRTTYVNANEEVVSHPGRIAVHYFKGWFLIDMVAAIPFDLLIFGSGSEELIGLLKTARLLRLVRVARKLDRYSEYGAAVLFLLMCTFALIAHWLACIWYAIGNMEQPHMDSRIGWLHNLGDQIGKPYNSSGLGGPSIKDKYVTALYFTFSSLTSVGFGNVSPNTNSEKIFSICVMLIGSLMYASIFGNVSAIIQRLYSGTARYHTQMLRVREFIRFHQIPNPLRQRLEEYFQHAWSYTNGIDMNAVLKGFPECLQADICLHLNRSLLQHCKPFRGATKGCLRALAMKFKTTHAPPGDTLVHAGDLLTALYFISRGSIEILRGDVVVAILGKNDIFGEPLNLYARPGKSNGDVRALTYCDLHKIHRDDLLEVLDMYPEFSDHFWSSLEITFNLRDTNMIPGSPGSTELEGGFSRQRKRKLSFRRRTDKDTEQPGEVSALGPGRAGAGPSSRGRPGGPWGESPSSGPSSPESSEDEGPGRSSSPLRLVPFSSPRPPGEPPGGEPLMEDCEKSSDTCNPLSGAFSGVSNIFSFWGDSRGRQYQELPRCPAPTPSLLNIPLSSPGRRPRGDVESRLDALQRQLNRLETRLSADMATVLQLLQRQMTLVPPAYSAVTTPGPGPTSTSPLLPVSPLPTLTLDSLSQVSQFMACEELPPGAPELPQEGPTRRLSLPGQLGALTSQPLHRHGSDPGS

Mus musculus [5] = test: Antiallodynic activity in Kun Ming mouse assessed as paw licking time at 160 mg/kg, ig administered 15 mins prior to formalin challenge measured after15 to 45 mins post formalin dosing; format: functional
Method in brief: (§1)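 Mice received 20 μL of 2.5% formalin (0.92% formaldehyde) in the dorsal right hind paw. Time spent licking or biting the paw was scored at 0–5 min (phase I) and 15–45 min (phase II), with a mirror behind the glass cylinder. Vehicle was 30% PEG 400 at 10 mL/kg, given 15 min before formalin. n = 10–12 per group. % antinociception = (LT_V − LT_D)/LT_V × 100.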

Mus musculus [6] = test: Antiallodynic activity in Kun Ming mouse assessed as paw biting time at 160 mg/kg, ig administered 15 mins prior to formalin challenge measured after 15 to 45 mins post formalin dosing; format: functional; method in brief: as §1
Mus musculus [7] = test: Toxicity in Kun Ming mouse assessed as reduction in the permanence time on the rotating rod at 80 mg/kg, ig measured after 30 to 120 mins by rotarod test; format: organism-based; conditions: in vivo, po
Method in brief: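 Mice were pre-trained; any that could not stay 300 s on the rod at 10 rpm were excluded. Latency to fall from the rod rotating at 10 rpm was recorded 30, 60, 90 and 120 min after intragastric dosing. 8–10 mice per group.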

Sequence of Sigma non-opioid intracellular receptor 1 (Q60492 whole entry): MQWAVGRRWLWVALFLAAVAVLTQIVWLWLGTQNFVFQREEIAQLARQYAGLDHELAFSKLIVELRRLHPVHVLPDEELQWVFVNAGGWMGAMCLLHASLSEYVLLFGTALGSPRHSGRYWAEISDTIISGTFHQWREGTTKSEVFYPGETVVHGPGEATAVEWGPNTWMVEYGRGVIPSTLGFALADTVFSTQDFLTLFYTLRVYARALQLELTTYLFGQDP

Structure (SMILES) | Ki [1] [nM] | Ki [2] [nM] | Ratio Ki (Cavia porcellus) | LD50 at 24 h [3] [mg/kg] | IC50 [4] [nM] | Time (Mus musculus [5]) [s] | Time (Mus musculus [6]) [s] | Activity (Mus musculus [7])
O=c1ccc(OCCCN2CCCCC2)nn1-c1cccc(Cl)c1Cl | 48 | 1620 | 33.6 |  |  |  |  | 
O=c1ccc(OCCCN2CCCCC2)nn1-c1ccc(F)c(F)c1 | 8 | 1910 |  | 780 |  |  |  | 
O=C1CCN(CCCOc2ccc(=O)n(-c3ccccc3)n2)CC1 | 580 | > 2000 |  |  |  |  |  | 
Cc1c(OCCCN2CCCCC2)nn(-c2ccc(Cl)c(Cl)c2)c(=O)c1C | 66.6 | 1430 | 21.4 |  |  |  |  | 
Cc1ccc(-n2nc(OCCCN3CCC(C)CC3)ccc2=O)cc1 | 61.6 | 1550 | 25.1 |  |  |  |  | 
O=c1ccc(OCCCN2CCCCC2)nn1-c1ccc(Cl)cc1 | 9.8 | 1570 | 160 | 754 | 1450 |  |  | 
CC1CCN(CCCOc2ccc(=O)n(-c3ccc(F)c(Cl)c3)n2)CC1 | 10 | 1630 | 163 | 1530 | 2160 | 59.65 | 56.43 | 
O=c1ccc(OCCCCN2CCCCC2)nn1-c1ccccc1 | 124 | 1720 | 13.9 |  |  |  |  | 
CC1CCN(CCCOc2ccc(=O)n(-c3ccc(F)cc3)n2)CC1 | 19.8 | 1620 | 81.7 |  |  |  |  | 
CC1CCN(CCCOc2ccc(=O)n(-c3ccccc3)n2)CC1 | 28 | 1460 | 52.3 |  |  |  |  | 
CC1CCN(CCCCOc2ccc(=O)n(-c3ccccc3)n2)CC1 | 143 | 1440 | 10.1 |  |  |  |  | 
CC1CCN(CCCOc2ccc(=O)n(-c3ccc(F)c(F)c3)n2)CC1 | 15 | 1700 | 113 | 1300 | 2680 | 59.65 | 56.43 | 
CC1CC(C)CN(CCCOc2ccc(=O)n(-c3ccccc3)n2)C1 (stereo not given) | 46 | 1820 | 39.6 |  |  |  |  | 
O=c1ccc(OCCN2CCCCC2)nn1-c1ccccc1 | > 2000 | > 2000 |  |  |  |  |  | 
Cc1cc(OCCN2CCOCC2)nn1-c1ccc2ccccc2c1 |  | > 2000 |  |  |  |  |  | Toxic
O=c1ccc(OCCCN2CCCCC2)nn1-c1ccc(F)c(Cl)c1 | 10 | 1580 | 158 | 900 | 980 |  |  | 
CC1CCN(CCCOc2ccc(=O)n(-c3ccc(Cl)c(Cl)c3)n2)CC1 | 5 | 1740 | 348 | 575 | 1460 |  |  | 
O=c1c2ccccc2c(OCCCN2CCCCC2)nn1-c1ccc(Cl)c(Cl)c1 | 140 | 1510 | 10.8 |  |  |  |  | 
O=c1ccc(OCCCN2CCCCC2)nn1-c1ccc(F)cc1 | 17 | > 2000 |  |  |  |  |  | 
CC1CC(C)CN(CCCCOc2ccc(=O)n(-c3ccccc3)n2)C1 (stereo not given) | 222 | 1370 | 6.2 |  |  |  |  | 
O=c1ccc(OCCCN2CCCCC2)nn1C1CCCC1 | > 2000 | > 2000 |  |  |  |  |  | 
CC1CCN(CCCOc2ccc(=O)n(-c3ccc(Cl)cc3)n2)CC1 | 9.5 | 1780 |  | 717 |  |  |  | 

Compounds with a lower Ki [2], results first:

Ki [1] [nM] | Ki [2] [nM] | Ratio Ki (Cavia porcellus) | Structure (SMILES) | LD50 at 24 h [3] [mg/kg] | IC50 [4] [nM] | Time (Mus musculus [5]) [s] | Time (Mus musculus [6]) [s] | Activity (Mus musculus [7])
45 | 902 | 20 | O=c1ccc(OCCCN2CCCCC2)nn1-c1cc(Cl)ccc1Cl |  |  |  |  | 
30.3 | 508 | 16.8 | CN1CCCN(CCCOc2ccc(=O)n(-c3ccccc3)n2)CC1 |  |  |  |  | 
66.3 | 502 | 7.6 | O=c1ccc(OCCCN2CCOCC2)nn1-c1ccccc1 |  |  |  |  | 
84.1 | 913 | 10.8 | CC1CCN(CCCOc2ccc(=O)n(-c3ccc4ccccc4c3)n2)CC1 |  |  |  |  | 
25 | 809 | 32.3 | O=c1ccc(OCCCN2CCCCC2)nn1-c1ccc(Cl)cc1Cl |  |  |  |  | 
69 | 1280 | 18.6 | Cc1ccc(-n2nc(OCCCN3CCCCC3)ccc2=O)cc1 |  |  |  |  | 
40.1 | 620 | 15.5 | CCN1CCN(CCCOc2ccc(=O)n(-c3ccccc3)n2)CC1 |  |  |  |  | 
74.1 | 895 | 12.1 | O=c1ccc(OCCCN2CCCCC2)nn1-c1ccc2ccccc2c1 |  |  |  |  | 
30 | 1300 | 43.3 | O=c1ccc(OCCCN2CCCCC2)nn1-c1cc(Cl)cc(Cl)c1 |  |  |  |  | 
35 | 1100 | 31.4 | CC1CCN(CCCOc2ccc(=O)n(-c3ccc(Cl)cc3Cl)n2)CC1 |  |  |  |  | 
55 | 1200 | 21.8 | CC1CCN(CCCOc2ccc(=O)n(-c3cccc(Cl)c3Cl)n2)CC1 |  |  |  |  | 
104 | 934 | 8.9 | O=c1c2c(c(OCCCN3CCCCC3)nn1-c1ccc(Cl)c(Cl)c1)CCCC2 |  |  |  |  | 
35.5 | 458 | 12.9 | O=c1ccc(OCCCN2CCCC2)nn1-c1ccccc1 |  |  |  |  | 
98.1 | 1120 | 11.4 | CC(C)N(CCCOc1ccc(=O)n(-c2ccccc2)n1)C(C)C |  |  |  |  | 
108 | 818 | 7.57 | CN(C)CCCOc1ccc(=O)n(-c2ccccc2)n1 |  |  |  |  | 
21.4 | 1070 | 50.2 | O=c1ccc(OCCCN2CCCCC2)nn1-c1ccccc1 |  |  |  |  | 
31.7 | 376 | 11.9 | CN1CCN(CCCOc2ccc(=O)n(-c3ccccc3)n2)CC1 |  |  |  |  | 
96.5 | 1170 | 12.1 | CCN(CC)CCCOc1ccc(=O)n(-c2ccccc2)n1 |  |  |  |  | 
60 | 870 | 14.5 | CC1CCN(CCCOc2ccc(=O)n(-c3cc(Cl)ccc3Cl)n2)CC1 |  |  |  |  | 
43 | 1320 | 30.7 | CC1CCN(CCCOc2ccc(=O)n(-c3cc(Cl)cc(Cl)c3)n2)CC1 |  |  |  |  | 
